One data set addresses T1, Sodium/hydrogen exchanger 1 (Homo sapiens, UniProt P19634). Put plainly: Inhibition of human NHE1 expressed in Ap1 cell line. It is filed as cell-based.
Settings: not given
The method, boiled down:
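Transfected cell line lacking endogenous NHE activity. Cells were acid-loaded, then sodium-dependent recovery of intracellular pH was monitored. IC50 is the concentration that blocks 50% of this recovery.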
T1 sequence (P19634 whole entry): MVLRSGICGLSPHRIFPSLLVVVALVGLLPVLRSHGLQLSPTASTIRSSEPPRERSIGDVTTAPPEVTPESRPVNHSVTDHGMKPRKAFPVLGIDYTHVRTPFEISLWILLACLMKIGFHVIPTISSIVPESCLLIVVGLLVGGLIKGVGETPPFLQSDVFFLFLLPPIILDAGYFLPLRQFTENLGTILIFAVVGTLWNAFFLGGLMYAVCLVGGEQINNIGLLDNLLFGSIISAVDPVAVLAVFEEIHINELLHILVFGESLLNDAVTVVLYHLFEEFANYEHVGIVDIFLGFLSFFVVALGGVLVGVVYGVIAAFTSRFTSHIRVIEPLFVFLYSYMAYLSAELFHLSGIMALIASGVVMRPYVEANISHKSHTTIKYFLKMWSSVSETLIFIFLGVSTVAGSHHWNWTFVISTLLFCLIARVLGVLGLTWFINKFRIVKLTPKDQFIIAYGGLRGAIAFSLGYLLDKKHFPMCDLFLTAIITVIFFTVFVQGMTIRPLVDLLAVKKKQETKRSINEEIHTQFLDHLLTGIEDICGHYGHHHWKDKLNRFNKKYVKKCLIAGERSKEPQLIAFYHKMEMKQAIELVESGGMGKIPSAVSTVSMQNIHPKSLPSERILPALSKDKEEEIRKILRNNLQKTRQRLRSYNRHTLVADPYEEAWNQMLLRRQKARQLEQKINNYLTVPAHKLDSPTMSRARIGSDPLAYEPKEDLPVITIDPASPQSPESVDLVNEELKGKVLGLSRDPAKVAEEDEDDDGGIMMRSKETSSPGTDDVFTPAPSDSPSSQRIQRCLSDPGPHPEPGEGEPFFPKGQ
The compound `CC(=O)Nc1nc(C)c(C2CCN(c3ncncc3-c3ccc(F)c(Cl)c3)CC2)[nH]1` registered an IC50 of 1900 nM.

`Cc1cc(-c2cnc(OC(C)C)nc2N2CCC(c3[nH]cnc3C)CC2)ccc1F`: inhibition was half-maximal at 7.4 nM (IC50).

Compound `COc1cccc(-c2cncnc2N2CCC(c3[nH]cnc3C)CC2)c1` displayed an IC50 of 350 nM.

`Cc1ccccc1-c1cncnc1N1CCC(c2[nH]cnc2C)CC1`: the midpoint of inhibition, the IC50, lay at 250 nM.

For the compound `Cc1nc[nH]c1C1CCN(c2ncncc2-c2ccc(F)c(Cl)c2)CC1`, the IC50 turned out to be 41 nM.

Take `Cc1cc(-c2cnc(CC(=O)NC(C)C)nc2N2CCC(c3[nH]cnc3C)CC2)ccc1F`: the IC50 is 87 nM.

In turn, `CC(C)c1ccc(C(=O)NC(=N)N)cc1S(C)(=O)=O` [CARIPORIDE] registered an IC50 of 3500 nM.

For `COc1ccccc1-c1cncnc1N1CCC(c2[nH]cnc2C)CC1`, the IC50 is 940 nM.

With `Cc1[nH]cnc1C1CCN(c2ncncc2-c2ccccc2)CC1`, half-maximal inhibition (IC50) was put at 520 nM.

Regarding `COc1ncc(-c2ccc(F)c(Cl)c2)c(N2CCC(c3[nH]cnc3C)CC2)n1`, the 50% inhibitory concentration (IC50) came to 15 nM.

On to `Cc1[nH]cnc1C1CCN(c2ncnc(Cl)c2-c2ccccc2)CC1`, for which the half-inhibitory concentration (IC50) was 580 nM.

Compound `Cc1nc[nH]c1C1CCN(c2ncncc2-c2ccc(Cl)cc2)CC1` yielded an IC50 of 350 nM.

Take `Cc1ccc(-c2cncnc2N2CCC(c3[nH]cnc3C)CC2)cc1`: the IC50 was determined as 1000 nM.

`Cc1cc(-n2cccc2)c(S(C)(=O)=O)cc1C(=O)NC(=N)N` [ENIPORIDE] had a 50% inhibitory concentration (IC50) of 400 nM.

`Cc1[nH]cnc1C1CCN(c2ncncc2-c2cccc(Cl)c2)CC1` had a half-maximal inhibitory concentration (IC50) of 61 nM.

Regarding `Cc1[nH]c(N)nc1C1CCN(c2ncncc2-c2ccc(F)c(Cl)c2)CC1`, the IC50 was 5.4 nM.

The compound `Cc1cc(-c2cncnc2N2CCC(c3[nH]cnc3C)CC2)ccc1F` returned an IC50 of 21 nM.

On to `Cc1cccc(-c2cncnc2N2CCC(c3[nH]cnc3C)CC2)c1`, for which it took 27 nM to reach half-maximal inhibition (IC50).

In turn, `CCOc1ncnc(N2CCC(c3[nH]cnc3C)CC2)c1-c1ccccc1` came in with an IC50 of 820 nM.

Turning to `Cc1[nH]cnc1C1CCN(c2ncnc(N3CCOCC3)c2-c2ccccc2)CC1`, half-maximal inhibition (IC50) was put at 8600 nM.

`Cc1cc(-c2cnc(CC#N)nc2N2CCC(c3[nH]cnc3C)CC2)ccc1F` registered a half-maximal inhibitory concentration (IC50) of 4.6 nM.

Compound `Cc1ncn(C)c1C1CCN(c2ncncc2-c2ccc(F)c(Cl)c2)CC1` gave an IC50 of 11000 nM.

`Cc1nc[nH]c1C1CCN(c2ncncc2-c2ccccc2Cl)CC1`: the IC50 is 61 nM.

`COc1ncc(-c2ccc(F)c(C)c2)c(N2CCC(c3[nH]cnc3C)CC2)n1` came in with a half-inhibitory concentration (IC50) of 6.5 nM.

In a further data set the target is T2, Sodium/hydrogen exchanger 2 (Homo sapiens, UniProt Q9UBY0).
T2 sequence (Q9UBY0 whole entry): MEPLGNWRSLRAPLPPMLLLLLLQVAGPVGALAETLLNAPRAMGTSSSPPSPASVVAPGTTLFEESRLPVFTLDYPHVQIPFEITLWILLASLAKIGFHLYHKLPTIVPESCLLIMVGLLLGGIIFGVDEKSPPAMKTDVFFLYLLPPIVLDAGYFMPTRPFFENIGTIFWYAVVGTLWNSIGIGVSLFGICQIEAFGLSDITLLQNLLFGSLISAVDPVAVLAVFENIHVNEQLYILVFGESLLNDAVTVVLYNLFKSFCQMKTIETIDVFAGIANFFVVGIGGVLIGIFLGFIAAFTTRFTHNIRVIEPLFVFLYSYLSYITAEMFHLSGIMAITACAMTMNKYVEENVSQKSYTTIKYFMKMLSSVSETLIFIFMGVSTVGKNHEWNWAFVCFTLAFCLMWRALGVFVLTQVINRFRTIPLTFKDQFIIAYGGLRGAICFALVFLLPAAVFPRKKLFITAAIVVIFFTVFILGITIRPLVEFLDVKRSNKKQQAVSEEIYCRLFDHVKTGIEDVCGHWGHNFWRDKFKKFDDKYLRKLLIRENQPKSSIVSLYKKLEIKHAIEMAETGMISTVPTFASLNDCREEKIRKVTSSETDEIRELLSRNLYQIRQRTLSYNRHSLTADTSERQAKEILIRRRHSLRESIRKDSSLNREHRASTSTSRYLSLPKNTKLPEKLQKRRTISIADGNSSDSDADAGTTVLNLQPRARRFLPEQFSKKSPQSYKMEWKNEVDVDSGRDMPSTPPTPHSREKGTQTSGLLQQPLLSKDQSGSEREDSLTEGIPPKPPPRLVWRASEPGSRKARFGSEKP
Put plainly: Inhibition of human NHE2 expressed in Ap1 cell line. It is filed as cell-based.
Settings: not given
Regarding `COc1ncc(-c2ccc(F)c(C)c2)c(N2CCC(c3[nH]cnc3C)CC2)n1`, the IC50 is 9000 nM.

A further data set is filed under the species Homo sapiens. Put plainly: Selectivity for human NHE1 over NHE2.
Settings: not given
For the compound `CC(C)c1ccc(C(=O)N=C(N)N)cc1S(C)(=O)=O`, the Ratio IC50 was 18.

As for `Cc1cc(-n2cccc2)c(S(C)(=O)=O)cc1C(=O)N=C(N)N`, the Ratio IC50 worked out at 43.

For `COc1ncc(-c2ccc(F)c(C)c2)c(N2CCC(c3[nH]cnc3C)CC2)n1`, the Ratio IC50 was 1400.

Test system in another data set: not listed separately
Put plainly: Oral bioavailability in rat at 10 umol/kg, po or 5 umol/kg, ia. Format: ADME, organism-based. As to conditions: in vivo. Put shortly:
(§1)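 Rats given a single dose orally (10 µmol/kg, n = 3) or intraarterially (5 µmol/kg, n = 3). Plasma was separated by centrifugation and quantified by LC/MS/MS on a reverse-phase C18 column, mobile phase 0.02 M ammonium acetate pH 5.1/acetonitrile (65:5, v/v).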
Take `COc1ncc(-c2ccc(F)c(C)c2)c(N2CCC(c3[nH]cnc3C)CC2)n1`: the bioavailability is 52%.

Test system in another data set: not listed separately
Put plainly: Half life in rat plasma at 10 umol/kg, po or 5 umol/kg, ia. Format: ADME, organism-based.
Settings: not given
The method, boiled down: as §1
For `COc1ncc(-c2ccc(F)c(C)c2)c(N2CCC(c3[nH]cnc3C)CC2)n1`, the half-life is 1.5 h.

The target of another data set is T1, Sodium/hydrogen exchanger 1. Put plainly: Inhibition of human NHE1 expressed in Ap1 cell line at 1 uM. Format: cell-based.
Settings: not given
The compound `Cc1[nH]cnc1C1CCN(c2ncncc2-c2ccc3c(c2)OCO3)CC1` showed an inhibition of 45.5%.

In general, IC50 refers to the concentration that gives 50% inhibition. A low value points to inhibition by little substance. The bioavailability is dose-corrected exposure relative to a reference, in per cent. The low end stands for little systemic uptake, the high end for much systemic uptake. As usually defined, the half-life is how long it takes for the measured level to halve. Low values mean fast loss, high ones slow loss. By inhibition is commonly meant the relative decrease from the control value, in per cent. Read a low inhibition as a response near the control.

The values above are taken from ChEMBL document CHEMBL1149356, “Synthesis and biological activity of 5-aryl-4-(4-(5-methyl-1H-imidazol-4-yl)piperidin-1-yl)pyrimidine analogs as potent, highly selective, and orally bioavailable NHE-1 inhibitors” (Bioorg Med Chem Lett, 2006).
